In data set [1] the target is T1, Mu-type opioid receptor (Homo sapiens, UniProt P35372). Description: Agonist activity at human opioid mu receptor expressed in CHO cells assessed as stimulation of [35S]-GTPgammaS binding at 10 uM. It is filed as functional, cell-based. Put shortly:
(§1)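 Agonist mode: membranes from CHO (κ, μ) or HEK293 (δ) cells expressing cloned human receptors, no agonist added, tested at up to 10 μM. [35S]GTP-γ-S (0.5 nM final) binding in HEPES pH 7.4, MgCl2, NaCl, EDTA, DTT, 200 μM GDP. Read by WGA SPA beads after 2 h (δ) or 4 h (κ, μ) at room temperature, then 4 °C overnight.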

Data set [2] relates to Cerebellum. The data set can be described thus: Drug uptake in rat cerebellum at 3 ug/kg, iv pretreated 1 hr with 3-Fluoro-4-[4-[[ (2S)-2-(3-fluorophenyl)pyrrolidin-1-yl]methyl]- phenoxy]benzamide measured after 40 mins by LC/MS-MS analysis. It is filed as ADME, organism-based. Particulars: in vivo, 0.003 mg/kg. In a few lines: (§2)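 Rats were pretreated 1 h with the κ antagonist at a range of doses, then given tracer at 3 ug/kg iv. Brains were taken 40 min after tracer. Striatum and cerebellum were extracted in acetonitrile/0.1% formic acid and tracer levels quantified by LC/MS/MS.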

In data set [3] the test system is HEK293. The data set can be described thus: Selectivity ratio of Ki for human opioid delta receptor expressed in HEK293 cells to Ki for human opioid kappa receptor expressed in CHO cells. The class given is cell-based.
Data set [4] concerns the target T2, Delta-type opioid receptor (Homo sapiens, UniProt P41143). Description: Agonist activity at human opioid delta receptor expressed in HEK293 cells assessed as stimulation of [35S]-GTPgammaS binding at 10 uM. The class given is functional, cell-based. Put shortly:
as §1

For data set [5], the target named is T2, Delta-type opioid receptor. The data set can be described thus: Antagonist activity at human opioid delta receptor expressed in HEK293 cells assessed as inhibition of DPDPE-induced [35S]GTP-gamma-S binding after 4 hrs by scintillation counting. It is filed as functional, cell-based.
Data set [6] addresses T1, Mu-type opioid receptor. Description: Antagonist activity at human opioid mu receptor expressed in CHO cells assessed as inhibition of DAMGO-induced [35S]GTP-gamma-S binding after 4 hrs by scintillation counting. It is filed as functional, cell-based. Background: GTPγS resists hydrolysis and so accumulates on activated G proteins.
Data set [7] concerns the target T3, Kappa-type opioid receptor (Homo sapiens, UniProt P41145). Description: Displacement of [3H]diprenorphine from human opioid kappa receptor expressed in CHO cells after 120 mins by scintillation counting. It is filed as cell-based. Put shortly: (§3)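 11-point curves, 0.01 nM–1 μM final. 120 min at 22 °C, then filtration and scintillation counting. Nonspecific binding set by 10 μM naltrexone. Four-parameter IC50; Ki by Cheng–Prusoff.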
For orientation: Displacement assays read how much labelled ligand stays bound in the presence of the test substance.

For data set [8], the target named is T1, Mu-type opioid receptor. The data set can be described thus: Displacement of [3H]diprenorphine from human opioid mu receptor expressed in CHO cells after 120 mins by scintillation counting. The class given is cell-based. Put shortly: as §3
Data set [9] deals with CHO. Description: Selectivity ratio of Ki for human opioid mu receptor expressed in CHO cells to Ki for human opioid kappa receptor expressed in CHO cells. It is filed as cell-based.
The test system of data set [10] is CHO. The data set can be described thus: Selectivity ratio of Kb for human opioid mu receptor expressed in CHO cells to Kb for human opioid kappa receptor expressed in CHO cells. The class given is cell-based. In a few lines:
(§4)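 Kb ratios from antagonist [35S]GTP-γ-S SPA on CHO (κ, μ) or HEK293 (δ) membranes. Agonists at about 80% maximal: U69,593 300 nM (κ), DAMGO 1 μM (μ), DPDPE 30 nM (δ). 11-point curves, top 1 or 10 μM. Nonspecific binding: NorBNI, naltrexone or naltriben, each 10 μM. Kb = IC50/(1+D/EC50); geometric means with SEM.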

The target in data set [11] is T2, Delta-type opioid receptor. The data set can be described thus: Displacement of [3H]diprenorphine from human opioid delta receptor expressed in HEK293 cells after 120 mins by scintillation counting. The class given is cell-based. Put shortly: as §3
Data set [12] addresses T3, Kappa-type opioid receptor. The data set can be described thus: Antagonist activity at human opioid kappa receptor expressed in CHO cells assessed as inhibition of U69593-induced [35S]GTP-gamma-S binding after 4 hrs by scintillation counting. It is filed as functional, cell-based.
Data set [13] has as its system HEK293. Description: Selectivity ratio of Kb for human opioid delta receptor expressed in HEK293 cells to Kb for human opioid kappa receptor expressed in CHO cells. It is filed as cell-based. In a few lines:
as §4

In data set [14] the test system is Striatum. Description: Drug uptake in rat striatum at 3 ug/kg, iv measured after 40 mins by LC/MS-MS analysis. It is filed as ADME, organism-based. Particulars: in vivo, 0.003 mg/kg. Put shortly:
(§5)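 Groups of four rats received a single iv tracer dose and were killed 20 or 40 min later. Striatum was weighed, homogenized in 4 volumes acetonitrile/0.1% formic acid and centrifuged. The supernatant was diluted and analysed by LC/MS/MS against standards spiked into naive rat brain. %SUV = tissue amount/injected dose × 100.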

The target in data set [15] is T3, Kappa-type opioid receptor. Description: Agonist activity at human opioid kappa receptor expressed in CHO cells assessed as stimulation of [35S]-GTPgammaS binding at 10 uM. It is filed as functional, cell-based. In a few lines: as §1
The subject of data set [16] is Nucleic Acid. Description: Ratio of drug uptake in striatum to cerebellum in rat at 3 ug/kg, iv measured after 40 mins by LC/MS/MS analysis. The class given is ADME, organism-based. Particulars: in vivo, 0.003 mg/kg. In a few lines: (§6)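 Groups of four rats were given iv tracer and killed 20 or 40 min after dosing. Striatum (total binding) and cerebellum (nonspecific, null region) were extracted in acetonitrile/0.1% formic acid and quantified by LC/MS/MS. Binding potential was calculated as (striatum/cerebellum concentration) − 1.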

The subject of data set [17] is Striatum. The data set can be described thus: Drug uptake in rat striatum at 3 ug/kg, iv pretreated 1 hr with 3-Fluoro-4-[4-[[ (2S)-2-(3-fluorophenyl)pyrrolidin-1-yl]methyl]- phenoxy]benzamide measured after 40 mins by LC/MS-MS analysis. It is filed as ADME, organism-based. Particulars: in vivo, 0.003 mg/kg. In a few lines: as §2
The test system of data set [18] is Striatum. Description: Drug uptake in rat striatum at 1.5 ug/kg, iv measured after 40 mins by LC/MS-MS analysis. It is filed as ADME, organism-based. To be noted: in vivo, 0.0015 mg/kg. In a few lines: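 Groups of four rats received a single iv tracer dose and were killed 20 or 40 min later. Striatum was weighed, sonicated in 4 volumes of acetonitrile with 0.1% formic acid, and centrifuged. The supernatant was diluted with water and analysed by C18 LC/MS/MS (precursor-to-product ion transition) against standards spiked into naive rat brain. %SUV = (tissue amount / injected dose) × 100.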

In data set [19] the test system is Nucleic Acid. Description: Ratio of drug uptake in striatum to cerebellum in rat at 1.5 ug/kg, iv measured after 40 mins by LC/MS/MS analysis. The class given is ADME, organism-based. To be noted: in vivo, 0.0015 mg/kg. In a few lines: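 Rats (groups of four) given a single iv tracer dose, killed 20 or 40 min later. Striatum and cerebellum weighed, homogenised by ultrasonic probe in four volumes acetonitrile with 0.1% formic acid, centrifuged, supernatant diluted with water. Read-out is LC/MS/MS on C18 column monitoring precursor-to-product transitions, quantified against standards spiked into untreated rat brain. Binding potential = (striatum/cerebellum) − 1.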

The subject of data set [20] is Rattus norvegicus. The data set can be described thus: In vivo receptor occupancy of opioid kappa in iv dosed rat striatum after 40 mins by 3-Chloro-4-[4-[ [ (2S)-2-(3-pyridyl)pyrrolidin-1-yl]methyl]phenoxy]- benzamide displacement assay. It is filed as functional.
In data set [21] the test system is Rattus norvegicus. Description: Reversal of […] in po dosed rat. The class given is functional.
Data set [22] has as its system Rattus norvegicus. Description: Antinociceptive activity in po dosed rat assessed as reversal of agonist […]-induced pain by formalin test. It is filed as functional.
For data set [23], the system named is Nucleic Acid. Description: Ratio of drug uptake in striatum to cerebellum in rat at 30 ug/kg, iv measured after 40 mins by LC/MS/MS analysis. The class given is ADME, organism-based. Particulars: in vivo, 0.03 mg/kg. Put shortly:
as §6

Data set [24] has as its system Striatum. Description: Drug uptake in rat striatum at 30 ug/kg, iv measured after 40 mins by LC/MS-MS analysis. To be noted: in vivo, 0.03 mg/kg. It is filed as ADME, organism-based. In a few lines: as §5

The values that follow come from ChEMBL document CHEMBL1921714, “Discovery of aminobenzyloxyarylamides as κ opioid receptor selective antagonists: application to preclinical development of a κ opioid receptor antagonist receptor occupancy tracer” (J Med Chem, 2011).

The term Kb denotes the affinity of an antagonist, worked out from how it opposes an agonist. A word on the Ki: it is the dissociation constant of the complex between target and ligand, obtained from inhibition or displacement. Usually ED50 stands for the dose that gives a 50% effect, or the effect in half of the subjects.

Structures are written as SMILES. The source made the active and inactive calls. No cut-off for these calls is given here. Some results are limits rather than exact numbers.

T3 sequence (P41145 whole entry): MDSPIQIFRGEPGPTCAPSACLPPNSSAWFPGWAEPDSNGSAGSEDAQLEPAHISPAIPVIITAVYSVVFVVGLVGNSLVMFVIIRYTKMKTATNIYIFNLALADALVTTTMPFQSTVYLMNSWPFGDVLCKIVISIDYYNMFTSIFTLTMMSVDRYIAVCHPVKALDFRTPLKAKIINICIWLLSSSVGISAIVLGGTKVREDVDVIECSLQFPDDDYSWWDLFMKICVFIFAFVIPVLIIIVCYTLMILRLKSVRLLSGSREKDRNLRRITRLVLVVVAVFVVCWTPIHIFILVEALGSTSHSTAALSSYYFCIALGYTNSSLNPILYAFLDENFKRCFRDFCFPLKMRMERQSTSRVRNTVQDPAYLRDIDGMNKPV
T1 sequence (P35372 whole entry): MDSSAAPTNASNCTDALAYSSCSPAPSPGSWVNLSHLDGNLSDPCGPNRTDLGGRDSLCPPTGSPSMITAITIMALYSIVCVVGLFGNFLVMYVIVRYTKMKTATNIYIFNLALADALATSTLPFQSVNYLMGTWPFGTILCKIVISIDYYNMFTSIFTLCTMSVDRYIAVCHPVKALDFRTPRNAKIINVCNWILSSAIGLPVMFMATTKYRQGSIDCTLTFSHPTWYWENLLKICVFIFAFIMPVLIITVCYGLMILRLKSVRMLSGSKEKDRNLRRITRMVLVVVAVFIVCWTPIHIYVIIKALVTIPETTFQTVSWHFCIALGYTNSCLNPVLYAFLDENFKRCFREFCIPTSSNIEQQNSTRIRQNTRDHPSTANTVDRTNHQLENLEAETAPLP
T2 sequence (P41143 whole entry): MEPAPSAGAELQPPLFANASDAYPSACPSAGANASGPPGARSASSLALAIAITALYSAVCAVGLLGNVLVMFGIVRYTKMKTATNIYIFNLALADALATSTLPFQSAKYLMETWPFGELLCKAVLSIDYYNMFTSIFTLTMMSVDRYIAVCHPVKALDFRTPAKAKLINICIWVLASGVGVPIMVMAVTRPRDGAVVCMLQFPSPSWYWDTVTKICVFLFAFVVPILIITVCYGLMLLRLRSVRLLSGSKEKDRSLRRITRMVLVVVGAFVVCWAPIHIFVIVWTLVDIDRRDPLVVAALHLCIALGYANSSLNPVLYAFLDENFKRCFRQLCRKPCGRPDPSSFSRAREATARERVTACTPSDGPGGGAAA

Turning to `NC(=O)c1ccc(Oc2ccc(CN3CCC[C@H]3c3cccnc3)cc2)c(Cl)c1`, the result in data set [1], in data set [4] and in data set [15] was inactive. Further, the Drug uptake entry in [2] is listed as “Not Active”; in data set [17], “Active”. For the same compound, the results for the Ratio Ki in data set [3] and in [9] were 212 and 36, respectively. The antagonist dissociation constant (Kb) in [5] stood at 83.3 nM; in data set [6] it was 6.8 nM; in data set [12], 0.632 nM. For the same compound, the inhibition constant (Ki) in data set [7] is 0.722 nM; in [8] it was 25.8 nM; in [11] it was 153 nM. The Ratio in [10] was 11; in data set [13], 132; in data set [16], 1.2. The same compound returned an SUV in [14] of 67%.

For `COC(=O)N1CCN(C(=O)Cc2ccc(Cl)c(Cl)c2)[C@H](CN2CCCC2)C1`, the outcome in data set [1], in [4] and in data set [15] was inactive. Moreover, the Ratio Ki in data set [3] came to 841; in data set [9] it was 69. The SUV in data set [18] was 50%. Also, in data set [19], the Ratio was 1.5. In addition, the Ki in data set [7] amounted to 0.502 nM; in [8], 34.7 nM; in data set [11], 422 nM.

For `NC(=O)c1ccc(Oc2ccc(CN3CCC[C@H]3c3cccc(F)c3)cc2)c(F)c1`, the result in data set [1], in data set [4] and in data set [15] was inactive. The Ratio Ki came to 373 in data set [3] and 63 in data set [9]. In addition, the results for the Kb in [5], in data set [6] and in data set [12] were 293 nM, 21.3 nM and 1.57 nM, respectively. Also, the Ki in [7] is 0.565 nM; in data set [8], 35.8 nM; in data set [11], 211 nM. Also, the ED50 is 0.06 mg/kg in data set [20], 30 mg/kg in [21] and 0.24 mg/kg in [22]. Also, the Ratio in data set [10] turned out to be 14; in data set [13], 187; in [16] it was 0.2.

Consider `NC(=O)c1ccc(Oc2ccc(CN3CCCC3c3cccnc3)cc2)nc1` (racemic), for which the result in data set [1], in data set [4] and in data set [15] was inactive. For the same compound, the results for the Ratio in [23], in [10] and in data set [13] were 2.2, 19 and 69, respectively. For the same compound, the Ratio Ki in data set [3] was > 330; in [9], 27. Further, the figures for the Kb in [5], in data set [6] and in data set [12] were 407 nM, 110 nM and 5.89 nM, respectively. For the same compound, the inhibitory constant (Ki) is 1.49 nM in [7], 39.6 nM in [8] and > 500 nM in data set [11]. Also, the SUV in data set [24] amounted to 13%.
